Data taken from ChEMBL document CHEMBL2029242 (J Med Chem, 2012).

Tests used:
[1] = system: Mus musculus; test: Toxicity in athymic nude mouse xenografted with human COLO205 cells at 10 mg/kg, po bid for 14 days measured upto 1 week post dosing; type: organism-based, COLO 205; set-up: dose 10 mg/kg, route oral; settings: in vivo
Method in brief: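 Athymic nude mice (20–25 g) were inoculated subcutaneously in the flank with 1×10^6 Colo-205 cells. At 150–200 mm3 they were randomized (n = 10/group) to oral vehicle (22% HPβCD) or 10, 30 or 100 mg/kg BID for 14 days. Calipers were used three times weekly. Body weight and behavior were monitored, with 7–10 days of follow-up after dosing. Partial regression meant volume falling in ≥3 successive measurements, ending below baseline but still palpable.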

[2] = target: Cytochrome P450 2C19 (Homo sapiens, UniProt P33261); test: Inhibition of human CYP2C19; type: ADME
Sequence of Cytochrome P450 2C19 (P33261 whole entry, canonical isoform): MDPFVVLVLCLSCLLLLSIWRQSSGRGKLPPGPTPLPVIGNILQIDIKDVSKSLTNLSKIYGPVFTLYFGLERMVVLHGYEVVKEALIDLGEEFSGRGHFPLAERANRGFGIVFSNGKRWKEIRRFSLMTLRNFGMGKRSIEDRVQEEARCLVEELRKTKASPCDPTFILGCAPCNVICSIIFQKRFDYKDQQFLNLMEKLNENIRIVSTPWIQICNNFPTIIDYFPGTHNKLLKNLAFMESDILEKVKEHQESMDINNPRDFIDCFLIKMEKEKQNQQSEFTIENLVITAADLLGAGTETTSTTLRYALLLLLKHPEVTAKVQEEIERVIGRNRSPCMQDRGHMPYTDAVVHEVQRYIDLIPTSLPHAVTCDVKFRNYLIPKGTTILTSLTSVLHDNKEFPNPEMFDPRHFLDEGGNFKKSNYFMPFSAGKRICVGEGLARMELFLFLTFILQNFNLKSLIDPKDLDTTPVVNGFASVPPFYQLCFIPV
Method in brief: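 Pooled human liver microsomes (0.25 mg/mL) with NADPH (1 mM) and five pooled probe substrates (testosterone, diclofenac, dextromethorphan, mephenytoin, phenacetin). Test compound ran at eight concentrations, 0.31−40 μM, 20 min at 37 °C, with pooled control inhibitors in parallel. Isoform-specific metabolites were measured by LC-MS/MS.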

[3] = Clearance in Cynomolgus monkey at 1 mg/kg, iv and 10 mg/kg, po; type: ADME, organism-based, Macaca fascicularis; settings: in vivo
Method in brief: (§1)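 Single-dose PK. Rats: male Sprague−Dawley, jugular-catheterized, 1 mg/kg iv in 3:1 PEG400/water (n = 2) and 10 mg/kg po in Pharmatek #6 (n = 3). Female athymic nude mice: 100 mg/kg po in Pharmatek #6 (n = 3). Beagle dogs and male cynomolgus monkeys (n = 3): crossover, 1 mg/kg iv and 10 mg/kg po in 22% HPβCD, overnight fast. Plasma LC-MS/MS to 24 h; noncompartmental parameters, mean ± SD.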

[4] = Cmax in Cynomolgus monkey at 10 mg/kg, po; type: ADME, organism-based, Macaca fascicularis; set-up: dose 10 mg/kg, route oral; settings: in vivo; method in brief: as §1
[5] = Volume of distribution in Cynomolgus monkey at 1 mg/kg, iv and 10 mg/kg, po; type: ADME, organism-based, Macaca fascicularis; settings: in vivo
Method in brief: (§2)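 Male non-naive cynomolgus monkeys (2.6–3.4 kg) and beagle dogs (10.3–11.9 kg), n = 3 each, were dosed in a crossover design with a ≥7-day washout. Doses were 10 mg/kg by nasogastric gavage and 1 mg/kg as a saphenous iv bolus, both free base in 22% HPβCD. Animals were fasted overnight until about 4 h post dose. Femoral plasma was sampled from predose to 24 h and analyzed by LC-MS/MS. Parameters came from noncompartmental analysis; mean ± SD reported.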

[6] = Half life in Cynomolgus monkey at 1 mg/kg, iv and 10 mg/kg, po; type: ADME, organism-based, Macaca fascicularis; settings: in vivo; method in brief: as §1
[7] = system: Liver; test: Intrinsic clearance in dog liver microsomes; type: ADME, Canis lupus familiaris, Microsome
Method in brief: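 Pooled liver microsomes (0.5 mg/mL) were premixed with 0.1 M phosphate buffer pH 7.4, 6.5 mM MgCl2 and test compound (1 μM final, 0.2% DMSO). NADPH (1 mM) started the reaction at 37 °C, in duplicate. Minus-NADPH and testosterone controls were included. Aliquots were taken at 0, 5, 15, 30 and 60 min and quenched in acetonitrile containing internal standard.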

[8] = system: Mus musculus; test: Inhibition of BRAF V600E mutant-mediated MEK phosphorylation in human COLO205 cells xenografted in athymic nude mouse at 55 mg/kg, po after 2 hrs; type: functional; settings: COLO 205, 2 h
Method in brief: (§3)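 Mice bearing Colo-205 xenografts got one oral dose in 22% HPβCD; vehicle controls were run. Tumors were collected at time points over 24 h and lysed. pMEK and total MEK in the lysates were measured by immunoblotting and ELISA, and pMEK was normalized to total MEK.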

[9] = system: SK-MEL-28; test: Cytotoxicity against human SK-MEL-28 cells expressing BRAF V600E mutant after 72 hrs by cell titer blue assay; type: functional, cell-based; settings: SK-MEL-28, 72 h
Method in brief: (§4)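 Cells were grown in ATCC-recommended media and kept overnight in 0.5% serum. They were then exposed to compound for 72 h, and Cell Titer Blue was added for 3 h. EC50 came from fluorometric concentration−response curves, run in duplicate and repeated at least once.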

[10] = Half life in mouse liver microsomes; type: ADME, Microsome
Method in brief: (§5)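 Pooled liver microsomes (0.5 mg/mL) in 0.1 M phosphate pH 7.4 with 6.5 mM MgCl2 and compound at 1 μM (0.2% DMSO). NADPH (1 mM) started the reaction at 37 °C, with minus-NADPH and testosterone controls. Aliquots taken at 0, 5, 15, 30 and 60 min were quenched in acetonitrile; duplicates.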

[11] = Tmax in Cynomolgus monkey at 10 mg/kg, po; type: ADME, organism-based, Macaca fascicularis; set-up: dose 10 mg/kg, route oral; settings: in vivo; method in brief: as §2
[12] = Oral bioavailability in beagle dog at 10 mg/kg; type: ADME, organism-based, Canis lupus familiaris; settings: in vivo; method in brief: as §2
[13] = system: HCT-116; test: Cytotoxicity against human HCT116 cells expressing wild type BRAF after 72 hrs by cell titer blue assay; type: functional, cell-based; settings: HCT-116, 72 h; method in brief: as §4
[14] = system: DU-145; test: Cytotoxicity against human DU145 cells expressing wild type BRAF after 72 hrs by cell titer blue assay; type: functional, cell-based; settings: DU-145, 72 h; method in brief: as §4
[15] = target: Phosphatidylinositol 4,5-bisphosphate 3-kinase catalytic subunit beta isoform (Homo sapiens, UniProt P42338); test: Inhibition of PIK3-CB in human HEK293 cells after 1 hr by competition binding assay; type: cell-based
Sequence of Phosphatidylinositol 4,5-bisphosphate 3-kinase catalytic subunit beta isoform (P42338 whole entry, canonical isoform): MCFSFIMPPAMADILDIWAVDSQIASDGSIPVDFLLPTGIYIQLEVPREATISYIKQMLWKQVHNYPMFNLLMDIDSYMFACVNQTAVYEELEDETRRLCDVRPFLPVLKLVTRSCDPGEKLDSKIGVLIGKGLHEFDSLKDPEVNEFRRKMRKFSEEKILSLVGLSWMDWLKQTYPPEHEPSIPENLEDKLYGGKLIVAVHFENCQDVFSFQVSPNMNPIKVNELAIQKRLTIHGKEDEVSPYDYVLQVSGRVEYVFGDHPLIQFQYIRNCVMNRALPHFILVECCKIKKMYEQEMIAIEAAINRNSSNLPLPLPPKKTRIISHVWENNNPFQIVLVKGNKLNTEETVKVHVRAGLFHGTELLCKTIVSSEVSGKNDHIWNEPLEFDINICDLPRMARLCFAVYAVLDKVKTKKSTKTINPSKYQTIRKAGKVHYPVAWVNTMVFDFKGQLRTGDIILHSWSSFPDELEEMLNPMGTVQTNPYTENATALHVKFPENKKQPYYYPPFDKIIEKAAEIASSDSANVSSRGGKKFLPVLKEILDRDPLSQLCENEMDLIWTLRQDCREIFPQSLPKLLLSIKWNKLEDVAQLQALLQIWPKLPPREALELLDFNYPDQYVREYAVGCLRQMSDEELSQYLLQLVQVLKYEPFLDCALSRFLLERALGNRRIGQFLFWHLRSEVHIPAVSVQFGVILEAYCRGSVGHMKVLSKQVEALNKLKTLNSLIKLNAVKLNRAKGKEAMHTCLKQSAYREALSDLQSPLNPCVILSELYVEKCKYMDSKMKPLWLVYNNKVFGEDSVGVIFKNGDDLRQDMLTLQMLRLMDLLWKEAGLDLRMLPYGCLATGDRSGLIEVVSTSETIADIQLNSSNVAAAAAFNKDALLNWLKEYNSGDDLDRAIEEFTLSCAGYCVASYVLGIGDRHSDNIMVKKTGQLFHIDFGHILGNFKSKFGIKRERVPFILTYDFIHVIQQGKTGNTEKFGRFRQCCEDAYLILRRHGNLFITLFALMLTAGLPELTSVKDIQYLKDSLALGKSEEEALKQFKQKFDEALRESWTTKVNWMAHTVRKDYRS
Method in brief: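 Unbound kinase was captured on immobilized affinity ligand and quantified by qPCR. Kd came from eleven serial 3-fold dilutions, as the mean of duplicates.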

[16] = Half life in dog liver microsomes; type: ADME, Canis lupus familiaris, Microsome; method in brief: as §5
[17] = target: hERG (KCNH2) (Homo sapiens, UniProt Q12809); test: Inhibition of human ERG at 10 uM
Sequence of hERG (KCNH2) (Q12809 whole entry): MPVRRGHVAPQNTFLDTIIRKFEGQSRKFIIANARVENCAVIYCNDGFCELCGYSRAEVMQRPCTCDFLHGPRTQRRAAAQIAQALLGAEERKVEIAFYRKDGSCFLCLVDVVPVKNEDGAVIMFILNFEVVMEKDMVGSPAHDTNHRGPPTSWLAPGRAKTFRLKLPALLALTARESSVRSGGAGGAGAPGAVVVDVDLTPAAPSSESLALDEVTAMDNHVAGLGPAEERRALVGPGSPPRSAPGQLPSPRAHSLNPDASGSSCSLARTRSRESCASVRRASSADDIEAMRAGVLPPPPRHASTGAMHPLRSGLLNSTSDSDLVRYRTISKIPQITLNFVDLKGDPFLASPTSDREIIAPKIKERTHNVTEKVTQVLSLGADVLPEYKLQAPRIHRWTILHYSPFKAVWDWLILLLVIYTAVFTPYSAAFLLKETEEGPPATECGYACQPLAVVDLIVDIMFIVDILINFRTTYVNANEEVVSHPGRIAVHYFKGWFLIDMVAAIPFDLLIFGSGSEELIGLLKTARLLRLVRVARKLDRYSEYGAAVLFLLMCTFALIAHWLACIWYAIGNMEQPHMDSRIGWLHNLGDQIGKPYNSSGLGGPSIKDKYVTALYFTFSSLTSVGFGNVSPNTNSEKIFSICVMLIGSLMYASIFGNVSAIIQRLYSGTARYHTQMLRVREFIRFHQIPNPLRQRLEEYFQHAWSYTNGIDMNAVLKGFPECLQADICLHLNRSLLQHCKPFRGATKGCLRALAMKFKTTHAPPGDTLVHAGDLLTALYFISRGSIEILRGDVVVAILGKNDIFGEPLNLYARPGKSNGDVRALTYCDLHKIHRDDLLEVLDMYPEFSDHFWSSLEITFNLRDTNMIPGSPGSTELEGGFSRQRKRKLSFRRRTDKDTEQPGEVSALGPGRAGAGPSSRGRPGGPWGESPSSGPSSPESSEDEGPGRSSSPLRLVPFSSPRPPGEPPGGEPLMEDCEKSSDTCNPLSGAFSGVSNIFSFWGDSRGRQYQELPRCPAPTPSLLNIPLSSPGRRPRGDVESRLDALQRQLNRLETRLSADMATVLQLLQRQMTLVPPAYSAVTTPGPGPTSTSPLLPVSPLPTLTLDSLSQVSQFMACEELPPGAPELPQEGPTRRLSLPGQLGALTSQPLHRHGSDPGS
Method in brief: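 Whole-cell patch clamp on CHO cells stably expressing hERG. Baseline was set in external solution with 0.1% DMSO. Test article was then applied until steady state, up to 12 min.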

[18] = Terminal half life in Sprague-Dawley rat at 1 mg/kg, iv and 10 mg/kg, po; type: ADME, organism-based; settings: in vivo, read-out: beta t1/2 (converted)
Method in brief: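 Male Sprague-Dawley rats (250–350 g, jugular-catheterized) received a single dose either iv at 1 mg/kg in 3:1 PEG400/water (n = 2) or po at 10 mg/kg in Pharmatek #6 (n = 3). Plasma was sampled at 5 min (iv only), 15 and 30 min, and 1, 2, 4, 6 and 24 h. Samples were analyzed by LC-MS/MS after acetonitrile precipitation. Parameters came from noncompartmental linear-trapezoidal analysis of individual animals.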

[19] = system: A-375; test: Cytotoxicity against human A375 cells expressing BRAF V600E mutant after 72 hrs by cell titer blue assay; type: functional, cell-based; settings: A-375, 72 h; method in brief: as §4
[20] = target: Hepatocyte growth factor receptor (Homo sapiens, UniProt P08581); test: Inhibition of cMET in human HEK293 cells after 1 hr by competition binding assay; type: cell-based
Sequence of Hepatocyte growth factor receptor (P08581 whole entry): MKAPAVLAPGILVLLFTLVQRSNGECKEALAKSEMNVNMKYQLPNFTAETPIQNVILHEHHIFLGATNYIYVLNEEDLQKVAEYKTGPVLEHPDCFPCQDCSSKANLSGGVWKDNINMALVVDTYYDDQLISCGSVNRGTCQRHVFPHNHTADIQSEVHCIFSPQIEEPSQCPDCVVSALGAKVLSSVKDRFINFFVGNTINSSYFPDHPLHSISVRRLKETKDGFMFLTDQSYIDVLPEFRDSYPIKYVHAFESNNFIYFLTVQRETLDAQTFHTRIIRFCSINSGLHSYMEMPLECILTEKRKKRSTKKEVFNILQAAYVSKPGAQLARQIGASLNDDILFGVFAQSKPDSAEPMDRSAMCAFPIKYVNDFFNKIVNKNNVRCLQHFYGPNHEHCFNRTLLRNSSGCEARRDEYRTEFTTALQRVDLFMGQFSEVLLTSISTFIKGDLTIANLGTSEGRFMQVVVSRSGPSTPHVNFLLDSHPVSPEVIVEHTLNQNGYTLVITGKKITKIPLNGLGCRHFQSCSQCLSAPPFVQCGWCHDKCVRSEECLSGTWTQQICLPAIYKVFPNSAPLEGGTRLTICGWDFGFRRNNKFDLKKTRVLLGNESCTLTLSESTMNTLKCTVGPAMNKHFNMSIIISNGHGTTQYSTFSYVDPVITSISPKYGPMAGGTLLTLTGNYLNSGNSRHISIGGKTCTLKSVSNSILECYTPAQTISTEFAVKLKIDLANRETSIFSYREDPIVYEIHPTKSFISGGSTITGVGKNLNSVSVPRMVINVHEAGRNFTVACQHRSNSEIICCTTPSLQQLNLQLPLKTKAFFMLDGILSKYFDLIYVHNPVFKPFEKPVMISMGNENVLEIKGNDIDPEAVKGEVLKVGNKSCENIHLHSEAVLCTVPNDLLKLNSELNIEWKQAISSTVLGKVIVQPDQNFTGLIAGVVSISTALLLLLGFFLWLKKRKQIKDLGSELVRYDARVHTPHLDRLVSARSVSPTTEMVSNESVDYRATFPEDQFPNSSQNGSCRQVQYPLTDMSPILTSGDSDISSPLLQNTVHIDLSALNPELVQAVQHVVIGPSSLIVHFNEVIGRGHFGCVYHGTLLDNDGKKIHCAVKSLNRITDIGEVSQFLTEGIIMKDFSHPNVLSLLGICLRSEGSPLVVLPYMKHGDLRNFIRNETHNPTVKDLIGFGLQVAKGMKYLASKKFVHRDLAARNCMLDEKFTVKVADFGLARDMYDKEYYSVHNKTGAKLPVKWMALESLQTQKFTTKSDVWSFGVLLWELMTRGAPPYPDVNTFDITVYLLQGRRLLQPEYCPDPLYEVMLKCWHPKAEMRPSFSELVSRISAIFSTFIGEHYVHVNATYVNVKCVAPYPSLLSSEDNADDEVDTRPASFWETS
Method in brief: (§6)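 KINOMEscan competition binding. Binding reactions ran at rt for 1 h. Unbound kinase was captured on an immobilized affinity ligand and quantified by qPCR. Each kinase was tested individually.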

[21] = system: Mus musculus; test: Inhibition of BRAF V600E mutant-mediated MEK phosphorylation in human COLO205 cells xenografted in athymic nude mouse at 30 mg/kg, po after 6 hrs; type: functional; settings: COLO 205, 6 h; method in brief: as §3
[22] = target: Dual specificity mitogen-activated protein kinase kinase 1 (Homo sapiens, UniProt Q02750); test: Inhibition of MEK1 in human HEK293 cells after 1 hr by competition binding assay; type: cell-based; method in brief: as §6
Sequence of Dual specificity mitogen-activated protein kinase kinase 1 (Q02750 whole entry): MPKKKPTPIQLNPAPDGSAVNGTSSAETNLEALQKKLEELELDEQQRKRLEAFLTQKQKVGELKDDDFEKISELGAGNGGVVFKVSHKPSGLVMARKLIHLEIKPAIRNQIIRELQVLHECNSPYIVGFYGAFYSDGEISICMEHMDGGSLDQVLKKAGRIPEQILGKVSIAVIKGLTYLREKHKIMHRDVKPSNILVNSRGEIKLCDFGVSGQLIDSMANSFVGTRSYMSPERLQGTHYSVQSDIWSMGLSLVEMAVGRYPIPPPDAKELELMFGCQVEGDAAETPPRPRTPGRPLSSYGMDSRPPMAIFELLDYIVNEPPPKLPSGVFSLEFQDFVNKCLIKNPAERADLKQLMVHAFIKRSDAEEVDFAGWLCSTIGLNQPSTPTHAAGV

[23] = AUC (0 to 24 hrs) in beagle dog at 10 mg/kg, po; type: ADME, organism-based, Canis lupus familiaris; set-up: time < 24 hr, dose 10 mg/kg, route oral; settings: plasma; method in brief: as §1
[24] = Clearance in Sprague-Dawley rat at 1 mg/kg, iv and 10 mg/kg, po; type: ADME, organism-based; settings: in vivo; method in brief: as §1

In the case of `COc1cc2ncnc(Oc3cccc(NC(=O)Nc4cc(C(C)(C)C(F)(F)F)on4)c3)c2cc1OC` [CEP-32496], the Activity [1] is reported as “Non-toxic”, the IC50 [2] is reported as 3400 nM and the clearance [3] is reported as 6.7 mL/min/kg. For the same compound, the Cmax [4] was 4.3 µM, the Vd [5] was 2.5 L/kg and the half-life [6] was 4.9 h. It also gave a CLH [7] of less than 23 µL/min/mg, an inhibition in vivo at 55 mg/kg [8] of 75% and an EC50 [9] of 454 nM. For the same compound, the half-life [10] was greater than 1 h, the Tmax [11] was 4 h and the bioavailability [12] was 100%. For the same compound, the EC50 [13] was 669 nM, the EC50 [14] was 2910 nM and the Kd [15] was greater than 10000 nM. The half-life [16] was greater than 1 h, the inhibition at 10 µM [17] was less than 10% and the half-life [18] was 7.8 h. The IC50 [19] was 78 nM, the Kd [20] was 513 nM and the inhibition in vivo at 30 mg/kg [21] was 75%. For the same compound, the Kd [22] was 7100 nM, the AUC(0-t) at 24 h [23] was 55.1 µM·h and the clearance [24] was 3.4 mL/min/kg.
